Calls of active or inactive are those of the source. The rule behind the calls is not given here.
Tests used:
RAW264.7 [1] = assay: Antiproliferative activity against RAW 264.7 cells in RANKL-induced osteoclastogenesis; format: functional, cell-based; settings: Mus musculus
RAW264.7 [2] = assay: Inhibition of TRAP activity in RANKL-induced osteoclastogenesis in RAW 264.7 cells; format: functional, cell-based; settings: Mus musculus
Summary of the method: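 RAW264.7 cells seeded at 1 × 10³/well in α-MEM/10% FBS with 100 ng/ml RANKL; compounds added next day. On day 4 multinucleated cells fixed (10% formalin 10 min, 95% ethanol 1 min) and dried, then given 50 mM citrate pH 4.6 with 10 mM tartrate and 5 mM p-nitrophenylphosphate for 30 min. Stopped in 0.1 N NaOH, A410 read; triplicate; IC50 from mean % of control.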

SMILES	IC50 (RAW264.7 [1])	IC50 (RAW264.7 [2])	Activity (RAW264.7 [1])
Cc1coc2c1C(=O)C(=O)c1c-2ccc2c1CC[C@H](OCCOC(=O)CCCCC1SCC3NC(=O)NC31)C2(C)C (stereo not given in full)	18.7 µM	9.56 µM	
Cc1coc2c1C(=O)C(=O)c1c-2ccc2c1CCCC2(C)COC(=O)COCCOC(=O)COc1cccc(C2(C(F)(F)F)N=N2)c1 (stereo not given)	> 20 µM	15 µM	
Cc1coc2c1C(=O)C(=O)c1c-2ccc2c1CCCC2(C)C [TANSHINONE IIA]		18.2 µM	inactive
CCC(=O)O[C@H]1CCc2c(ccc3c2C(=O)C(=O)c2c(C)coc2-3)C1(C)C		16.7 µM	inactive
Cc1coc2c1C(=O)C(=O)c1c-2ccc2c1CCCC2(C)COC(=O)COCCOC(=O)CCCCC1SCC2NC(=O)NC21 (stereo not given)	18.3 µM	12.4 µM	
Cc1coc2c1C(=O)C(=O)c1c-2ccc2c1CC[C@H](O)C2(C)C	> 20 µM	12.8 µM	
Cc1coc2c1C(=O)C(=O)c1c-2ccc2c1CC[C@H](OCCO)C2(C)C		10.2 µM	inactive
Cc1coc2c1C(=O)C(=O)c1c-2ccc2c1CC[C@H](OCCOC(=O)COc1cccc(C3(C(F)(F)F)N=N3)c1)C2(C)C	> 20 µM	18 µM	
Cc1coc2c1C(=O)C(=O)c1c-2ccc2c1CC[C@H](OC(=O)c1ccccc1)C2(C)C		19.1 µM	inactive
Cc1coc2c1C(=O)C(=O)c1c-2ccc2c1CCCC2(C)CO (stereo not given) [TANSHINONE IIB]	> 20 µM	15.6 µM	

— ChEMBL document CHEMBL1149350, “Synthesis of novel chemical probes for the study of tanshinone binding proteins” (Bioorg Med Chem Lett, 2006)
